ChEMBL document CHEMBL4665798, “Novel Human Urate Transporter 1 Inhibitors as Hypouricemic Drug Candidates with Favorable Druggability” (J Med Chem, 2020)

Experiments:
[1] = molecular target: Cytochrome P450 2C9 (Homo sapiens, UniProt P11712); experiment: Inhibition of CYP2C9 in human liver microsome using probe substrate measured after 20 mins in presence of NADPH by LC-MS/MS analysis
[2] = molecular target: Cytochrome P450 2D6 (Homo sapiens, UniProt P10635); experiment: Inhibition of CYP2D6 in human liver microsome using probe substrate measured after 20 mins in presence of NADPH by LC-MS/MS analysis
Chain of Cytochrome P450 2D6 (P10635 whole entry): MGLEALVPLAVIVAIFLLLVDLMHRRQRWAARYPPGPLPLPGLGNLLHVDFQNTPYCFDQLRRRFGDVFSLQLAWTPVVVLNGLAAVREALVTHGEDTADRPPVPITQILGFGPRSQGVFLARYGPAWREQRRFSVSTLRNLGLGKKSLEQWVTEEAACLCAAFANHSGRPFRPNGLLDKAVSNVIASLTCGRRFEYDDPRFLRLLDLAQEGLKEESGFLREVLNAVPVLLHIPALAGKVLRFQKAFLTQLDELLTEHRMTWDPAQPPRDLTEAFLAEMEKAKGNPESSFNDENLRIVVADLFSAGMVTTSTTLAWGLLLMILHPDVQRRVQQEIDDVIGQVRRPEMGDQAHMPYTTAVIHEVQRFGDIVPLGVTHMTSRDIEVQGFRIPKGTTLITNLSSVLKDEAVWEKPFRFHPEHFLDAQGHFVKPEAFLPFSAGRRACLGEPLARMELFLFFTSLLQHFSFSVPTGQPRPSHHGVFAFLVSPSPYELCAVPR

[3] = MRT (0 to infinity) in Sprague-Dawley rat at 1 mg/kg, iv by LC-MS analysis; assay type: ADME, organism-based; settings: in vivo
[4] = Sub-acute toxicity in Kunming mouse assessed as congestion in hepatic central vein at 50 mg/kg, po administered as single dose every other day for 14 days by H and E staining based assay; assay type: organism-based; settings: in vivo, 336 h, time 14 day
[5] = Sub-acute toxicity in Kunming mouse assessed as ballooning degeneration of liver at 50 mg/kg, po administered as single dose every other day for 14 days by H and E staining based assay; assay type: organism-based; settings: in vivo, 336 h, time 14 day
[6] = Sub-acute toxicity in Kunming mouse assessed as lethargy at 50 mg/kg, po administered once every second day for 14 days; assay type: organism-based; settings: in vivo, 336 h, time 14 day
[7] = molecular target: Cytochrome P450 3A4 (Homo sapiens, UniProt P08684); experiment: Inhibition of CYP3A4 in human liver microsome using midazolam as substrate measured after 20 mins in presence of NADPH by LC-MS/MS analysis
Chain of Cytochrome P450 3A4 (P08684 whole entry): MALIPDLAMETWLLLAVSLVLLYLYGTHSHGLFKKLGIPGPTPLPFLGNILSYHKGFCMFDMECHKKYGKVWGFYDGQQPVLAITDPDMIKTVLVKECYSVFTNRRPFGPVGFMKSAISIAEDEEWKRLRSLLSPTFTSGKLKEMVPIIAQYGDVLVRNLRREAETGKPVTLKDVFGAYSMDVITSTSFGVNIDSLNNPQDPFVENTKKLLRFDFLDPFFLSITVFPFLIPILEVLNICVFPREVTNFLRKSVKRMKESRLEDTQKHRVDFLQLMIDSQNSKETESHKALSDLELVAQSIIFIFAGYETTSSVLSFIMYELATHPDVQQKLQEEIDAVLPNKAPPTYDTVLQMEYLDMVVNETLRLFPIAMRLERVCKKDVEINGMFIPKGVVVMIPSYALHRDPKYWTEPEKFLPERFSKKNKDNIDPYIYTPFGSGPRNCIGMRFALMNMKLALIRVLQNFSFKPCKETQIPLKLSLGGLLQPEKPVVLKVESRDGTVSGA

[8] = molecular target: T1, Cytochrome P450 1A2 (Homo sapiens, UniProt P05177); experiment: Inhibition of CYP1A2 in human liver microsome using probe substrate measured after 20 mins in presence of NADPH by LC-MS/MS analysis
T1 sequence (P05177 whole entry): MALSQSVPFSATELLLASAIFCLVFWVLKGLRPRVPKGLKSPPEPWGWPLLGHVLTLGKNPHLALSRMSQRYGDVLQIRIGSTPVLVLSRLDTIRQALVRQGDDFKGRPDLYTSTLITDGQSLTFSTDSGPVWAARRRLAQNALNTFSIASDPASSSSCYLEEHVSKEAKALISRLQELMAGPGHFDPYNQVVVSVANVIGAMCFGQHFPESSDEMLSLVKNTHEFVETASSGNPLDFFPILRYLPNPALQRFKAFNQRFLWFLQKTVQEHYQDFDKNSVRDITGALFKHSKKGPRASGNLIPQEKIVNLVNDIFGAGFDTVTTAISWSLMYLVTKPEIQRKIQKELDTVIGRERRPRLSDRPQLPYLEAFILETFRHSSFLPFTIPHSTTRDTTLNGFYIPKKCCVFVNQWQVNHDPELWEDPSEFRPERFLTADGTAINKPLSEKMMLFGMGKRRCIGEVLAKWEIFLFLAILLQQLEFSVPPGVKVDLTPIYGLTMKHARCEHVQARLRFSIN

[9] = Sub-acute toxicity in female Kunming mouse assessed as increase in body weight at 50 mg/kg, po administered once every second day for 14 days; assay type: organism-based; settings: in vivo, 336 h, time 14 day
[10] = AUC (0 to infinity) in Sprague-Dawley rat at 1 mg/kg, iv by LC-MS analysis; assay type: ADME, organism-based; parameters: time infinity, route intravenous, dose 1 mg/kg; settings: in vivo
[11] = Half-life in Sprague-Dawley rat at 1 mg/kg, iv by LC-MS analysis; assay type: ADME, organism-based; settings: in vivo
[12] = molecular target: T2, Solute carrier family 22 member 12 (Homo sapiens, UniProt Q96S37); experiment: Inhibition of human URAT1 expressed in HEK293T cells assessed as reduction in [14C]uric acid uptake preincubated for 15 mins followed by [14C]uric acid addition by liquid scintillation counting method; assay type: cell-based
T2 sequence (Q96S37 whole entry): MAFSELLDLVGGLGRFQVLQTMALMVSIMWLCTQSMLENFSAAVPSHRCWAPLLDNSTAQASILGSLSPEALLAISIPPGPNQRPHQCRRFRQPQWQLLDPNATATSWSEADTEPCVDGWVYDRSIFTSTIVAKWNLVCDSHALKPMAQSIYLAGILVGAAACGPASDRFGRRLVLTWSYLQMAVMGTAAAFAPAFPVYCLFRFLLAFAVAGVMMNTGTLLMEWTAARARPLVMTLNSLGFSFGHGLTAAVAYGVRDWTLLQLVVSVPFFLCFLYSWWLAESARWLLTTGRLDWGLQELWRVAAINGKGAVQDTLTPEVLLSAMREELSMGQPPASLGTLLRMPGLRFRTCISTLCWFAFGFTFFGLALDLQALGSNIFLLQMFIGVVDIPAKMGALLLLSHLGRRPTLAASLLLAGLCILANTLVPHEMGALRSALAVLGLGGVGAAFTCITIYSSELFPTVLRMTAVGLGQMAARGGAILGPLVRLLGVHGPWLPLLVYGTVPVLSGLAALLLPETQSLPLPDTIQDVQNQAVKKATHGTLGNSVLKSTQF

[13] = Acute toxicity in Kunming mouse assessed as induction of abnormal behaviors by measuring lethargy at 500 mg/kg, ig; assay type: organism-based; settings: in vivo, po
[14] = molecular target: Cytochrome P450 2C19 (Homo sapiens, UniProt P33261); experiment: Inhibition of CYP2C19 in human liver microsome using probe substrate measured after 20 mins in presence of NADPH by LC-MS/MS analysis
Chain of Cytochrome P450 2C19 (P33261 whole entry): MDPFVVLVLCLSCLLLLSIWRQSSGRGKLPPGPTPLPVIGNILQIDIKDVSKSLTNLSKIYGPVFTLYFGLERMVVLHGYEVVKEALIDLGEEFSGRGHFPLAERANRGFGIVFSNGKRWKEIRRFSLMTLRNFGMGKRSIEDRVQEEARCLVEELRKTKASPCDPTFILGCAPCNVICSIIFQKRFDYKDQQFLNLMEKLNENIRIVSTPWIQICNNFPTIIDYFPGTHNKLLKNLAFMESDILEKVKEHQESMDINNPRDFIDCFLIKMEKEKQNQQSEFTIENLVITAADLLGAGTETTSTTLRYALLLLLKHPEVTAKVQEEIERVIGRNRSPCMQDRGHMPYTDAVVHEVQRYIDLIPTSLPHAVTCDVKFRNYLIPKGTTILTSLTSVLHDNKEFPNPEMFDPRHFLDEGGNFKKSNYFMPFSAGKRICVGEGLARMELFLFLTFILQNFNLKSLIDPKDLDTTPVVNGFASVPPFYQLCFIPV

[15] = Sub-acute toxicity in Kunming mouse assessed as hepatocellular condensation of liver at 50 mg/kg, po administered as single dose every other day for 14 days by H and E staining based assay; assay type: organism-based; settings: in vivo, 336 h, time 14 day
[16] = Clearance in Sprague-Dawley rat at 1 mg/kg, iv by LC-MS analysis; assay type: ADME, organism-based; settings: in vivo
[17] = tested on: Mus musculus; experiment: Hypouricemic activity in Kunming mouse model of xanthine/potassium oxonate-induced acute hyperuricemia assessed as decrease in serum uric acid level at 2 mg/kg administered 3 hrs prior to xanthine/potassium oxonate and measured after 6 hrs relative to control; assay type: functional; parameters: scale not given: the % may be the effect or the level left; settings: time 9 hrs
Outline: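 Male Kunming mice, hyperuricemia induced by intragastric xanthine plus subcutaneous potassium oxonate (0.2 mL each). […] Groups: normal vehicle, untreated model, active control, test. Serum uric acid measured. Decrease ratio = (model SUA − compound SUA)/(model SUA − vehicle SUA).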

[18] = Sub-acute toxicity in Kunming mouse assessed as hydropic degeneration of hepatocytes at 50 mg/kg, po administered as single dose every other day for 14 days by H and E staining based assay; assay type: organism-based; settings: in vivo, 336 h, time 14 day
[19] = Acute toxicity in Kunming mouse assessed as death at 500 mg/kg, ig measured for 1 week; assay type: organism-based; settings: in vivo, po, 168 h, time 1 weeks
[20] = Acute toxicity in Kunming mouse assessed as induction of abnormal behaviors by measuring clonic convulsion at 500 mg/kg, ig; assay type: organism-based; settings: in vivo, po
[21] = Acute toxicity in male Kunming mouse assessed as change in body weight at 500 mg/kg, ig measured for 1 week; assay type: organism-based; settings: in vivo, po, 168 h, time 1 weeks
[22] = Sub-acute toxicity in Kunming mouse assessed as clonic convulsion at 50 mg/kg, po administered once every second day for 14 days; assay type: organism-based; settings: in vivo, 336 h, time 14 day
[23] = Acute toxicity in female Kunming mouse assessed as change in body weight at 500 mg/kg, ig measured for 1 week; assay type: organism-based; settings: in vivo, po, 168 h, time 1 weeks
[24] = Sub-acute toxicity in Kunming mouse assessed as appearance of ruffled fur at 50 mg/kg, po administered once every second day for 14 days; assay type: organism-based; settings: in vivo, 336 h, time 14 day
[25] = AUC (0 to t) in Sprague-Dawley rat at 1 mg/kg, iv by LC-MS analysis; assay type: ADME, organism-based; parameters: dose 1 mg/kg; settings: in vivo

Chain of Cytochrome P450 2C9 (P11712 whole entry): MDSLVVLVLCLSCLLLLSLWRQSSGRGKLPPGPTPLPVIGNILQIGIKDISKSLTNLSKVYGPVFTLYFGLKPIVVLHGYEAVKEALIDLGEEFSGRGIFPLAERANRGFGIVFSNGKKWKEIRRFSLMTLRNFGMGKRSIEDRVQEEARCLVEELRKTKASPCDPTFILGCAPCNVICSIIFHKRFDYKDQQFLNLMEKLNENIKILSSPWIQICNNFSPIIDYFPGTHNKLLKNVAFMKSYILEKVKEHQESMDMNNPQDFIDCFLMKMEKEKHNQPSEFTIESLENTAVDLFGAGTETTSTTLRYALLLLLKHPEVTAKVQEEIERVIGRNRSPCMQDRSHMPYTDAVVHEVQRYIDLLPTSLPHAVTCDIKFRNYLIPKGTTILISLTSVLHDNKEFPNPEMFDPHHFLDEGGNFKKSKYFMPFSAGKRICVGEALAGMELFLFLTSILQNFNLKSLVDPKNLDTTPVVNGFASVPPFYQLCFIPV

Compound | IC50 [1] [µM] | IC50 [2] [µM] | MRT inf [3] [h] | Activity [4] | Activity [5] | Activity [6] | IC50 [7] [µM] | IC50 [8] [µM] | Activity [9] | AUC(0-inf) [10] [ng·h/mL] | half-life [11] [min] | IC50 [12] [nM] | Activity [13] | IC50 [14] [µM] | Activity [15] | clearance [16] [mL/min/kg] | Activity [17] [%] | Activity [18] | Activity [19] | Activity [20] | further results
O=C(CSc1nnc(Br)n1-c1ccc(C2CC2)c2ccccc12)NS(=O)(=O)c1ccc(Br)cc1 | 0.636 | > 50 | 4.3 | Non-Toxic | Non-Toxic | Non-Toxic | > 50 | > 50 | Non-Toxic | 3090 | 300 | 4170 | Non-Toxic | 20.6 | Non-Toxic | 5.46 | 97.84 | Non-Toxic | Non-Toxic | Non-Toxic | Activity [21]: Non-Toxic; Activity [22]: Non-Toxic; Activity [23]: Non-Toxic; Activity [24]: Non-Toxic; AUC(0-t) [25]: 3030 ng·h/mL
CC(Sc1nc2ncccc2n1-c1ccc(C2CC2)c2ccccc12)C(=O)O (racemic) | 20 | > 50 | 2.7 | Non-Toxic | Non-Toxic | Non-Toxic | > 50 | > 50 | Non-Toxic | 3910 | 186 | 1570 | Non-Toxic | 48.7 | Non-Toxic | 4.4 | 92.89 | Non-Toxic | Non-Toxic | Non-Toxic | Activity [21]: Non-Toxic; Activity [22]: Non-Toxic; Activity [23]: Non-Toxic; Activity [24]: Non-Toxic; AUC(0-t) [25]: 3480 ng·h/mL
